Laboratory results: article PMC9830076 (International Journal of Nanomedicine, 2023)
Structures can show the parent of a compound that is named as a salt.

Assays:
Caco-2 cells = assay: Endocytosis and intracellular trafficking mechanism with pathway inhibitors; assay type: cell-based; conditions: for effect of intracellular transport inhibitor on the content of intracellular 6-MP: 200 μM 6-MPNs, 2 h; for effect of endocytosis inhibitor on the internalization of 6-MPNs: 100 μM 6-MPNs, 0.5 h, intracellular 6-MP by HPLC
In short: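 Caco-2 cells in 12-well plates at 1×10^5 cells/mL, grown to 90% confluency, preincubated 0.5 h with inhibitors, PBS-washed ×3. Endocytosis inhibitors (MβCD, genistein, EIPA, Cyt D, CPZ, dynasore) co-incubated with 100 μM test nanoparticles or crystals, 37°C, 0.5 h. Trafficking inhibitors (BFA, monensin, Baf-A1, nocodazole) with 200 μM, 37°C, 2 h. Inhibitor levels as in preincubation; intracellular 6-MP by HPLC.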

MRP4 transporter = target: T1, MRP4 transporter (Homo sapiens, UniProt O15439); assay: Effect of MRP4 transporter; assay type: cell-based; conditions: Caco-2 cells, indomethacin 30 μM, 100 μM 6-MPNs or 6-MPCs, 2 h
T1 sequence (O15439 1-1325): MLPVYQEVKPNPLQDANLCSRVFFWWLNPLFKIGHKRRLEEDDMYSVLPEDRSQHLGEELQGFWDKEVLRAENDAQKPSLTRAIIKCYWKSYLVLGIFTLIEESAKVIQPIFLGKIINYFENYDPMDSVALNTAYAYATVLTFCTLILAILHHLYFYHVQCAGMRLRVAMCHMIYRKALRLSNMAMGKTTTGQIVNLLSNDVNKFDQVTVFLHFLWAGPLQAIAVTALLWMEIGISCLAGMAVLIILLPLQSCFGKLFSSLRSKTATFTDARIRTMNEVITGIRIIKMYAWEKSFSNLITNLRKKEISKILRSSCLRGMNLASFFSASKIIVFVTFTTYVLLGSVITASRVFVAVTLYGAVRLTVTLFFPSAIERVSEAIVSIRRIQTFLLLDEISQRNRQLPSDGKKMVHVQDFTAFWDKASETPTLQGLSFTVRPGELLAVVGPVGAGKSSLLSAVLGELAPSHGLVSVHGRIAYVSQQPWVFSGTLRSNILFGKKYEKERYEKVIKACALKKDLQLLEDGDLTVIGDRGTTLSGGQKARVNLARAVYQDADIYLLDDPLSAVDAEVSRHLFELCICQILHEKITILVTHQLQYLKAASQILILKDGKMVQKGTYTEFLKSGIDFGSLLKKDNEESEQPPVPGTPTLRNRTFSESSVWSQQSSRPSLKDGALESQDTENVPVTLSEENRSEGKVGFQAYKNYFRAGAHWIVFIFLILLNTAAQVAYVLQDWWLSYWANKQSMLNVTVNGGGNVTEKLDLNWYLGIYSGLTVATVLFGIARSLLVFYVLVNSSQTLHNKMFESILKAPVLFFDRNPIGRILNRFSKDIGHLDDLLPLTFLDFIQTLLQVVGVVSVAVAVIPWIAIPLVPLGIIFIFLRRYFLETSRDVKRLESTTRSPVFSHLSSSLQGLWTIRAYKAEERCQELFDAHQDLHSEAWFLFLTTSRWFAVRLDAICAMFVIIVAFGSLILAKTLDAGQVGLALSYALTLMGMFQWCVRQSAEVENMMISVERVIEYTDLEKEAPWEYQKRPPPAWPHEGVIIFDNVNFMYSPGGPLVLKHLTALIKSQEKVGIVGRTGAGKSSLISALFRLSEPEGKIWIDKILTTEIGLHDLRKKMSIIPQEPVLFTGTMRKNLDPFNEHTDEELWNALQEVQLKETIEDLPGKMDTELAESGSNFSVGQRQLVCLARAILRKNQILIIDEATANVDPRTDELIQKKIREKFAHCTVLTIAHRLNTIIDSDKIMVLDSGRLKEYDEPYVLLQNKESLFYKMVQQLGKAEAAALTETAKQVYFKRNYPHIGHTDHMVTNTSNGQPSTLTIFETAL
In short: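 Caco-2 cells grown in 6-well plates to 90% confluency, preincubated 0.5 h at 37°C with 30 μM indomethacin (MRP4 inhibitor), PBS-washed ×3, then exposed 2 h to 100 μM test nanoparticles or crystals plus 30 μM indomethacin; controls without indomethacin. Cells PBS-washed and RIPA/1% PMSF-lysed; 6-MP in lysate by HPLC, total protein by BCA.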

[1] = low solubility and high permeability; cited from earlier work

Molecule	effect of intracellular transport inhibitor on the content of intracellular 6-MP (Caco-2 cells)	effect of endocytosis inhibitor on the internalization of 6-MPNs (Caco-2 cells)	other results
C[C@H]1CCC/C=C/[C@@H]2C[C@H](O)C[C@H]2[C@H](O)/C=C/C(=O)O1 [Brefeldin A]	significantly enhanced	–	–
CO/C1=C\C(C)=C\[C@@H](C)[C@@H](O)[C@@H](C)C/C(C)=C/C=C/[C@H](OC)[C@@H]([C@@H](C)[C@@H](O)[C@H](C)[C@@]2(O)C[C@@H](O)[C@H](C)[C@@H](C(C)C)O2)OC1=O [Bafilomycin A1]	significantly enhanced	–	–
COC(=O)Nc1nc2ccc(C(=O)c3cccs3)cc2[nH]1 [Nocodazole, nocodazole]	significantly enhanced	–	–
CC[C@@]1([C@@H]2O[C@@H]([C@H]3O[C@@](O)(CO)[C@H](C)C[C@@H]3C)C[C@@H]2C)CC[C@H]([C@]2(C)CC[C@]3(C[C@H](O)[C@@H](C)[C@@H]([C@@H](C)[C@@H](OC)[C@H](C)C(=O)O)O3)O2)O1 [Monensin]	significantly enhanced	–	–
CCN(c1nc(N)c(C(=O)NC(=N)N)nc1Cl)C(C)C [EIPA, ethyl-isopropyl-amiloride]	–	obviously reduced	–
COc1ccc2c(c1)c(CC(=O)O)c(C)n2C(=O)c1ccc(Cl)cc1 [indomethacin]	–	–	effect on intracellular accumulation of 6-MP (MRP4 transporter): increased
Sc1ncnc2nc[nH]c12 [6-MP, 6-Mercaptopurine]	–	–	biopharmaceutic classification system (BCS) class [1]: class II
O=C(N/N=C/c1ccc(O)c(O)c1)c1cc2ccccc2cc1O [Dynasore, dynasore]	–	obviously reduced	–
O=c1c(-c2ccc(O)cc2)coc2cc(O)cc(O)c12 [Genistein, genistein]	–	less influence	–
C=C1[C@@H](C)[C@H]2[C@H](Cc3ccccc3)NC(=O)[C@]23[C@H](OC(C)=O)/C=C/[C@@](C)(O)C(=O)[C@@H](C)C/C=C/[C@H]3[C@@H]1O [Cyt D, cytochalasin D]	–	less influence	–
Methyl-beta-cyclodextrin [MβCD]	–	obviously reduced	–
CN(C)CCCN1c2ccccc2Sc2ccc(Cl)cc21 [CPZ, chlorpromazine hydrochloride]	–	less influence	–
